Measured values: ChEMBL document CHEMBL1147115 (2007)
Values after ≈ are worked out from the molar mass of the structure shown.

Experiments:
[1] = system: Klebsiella pneumoniae; test: Antimicrobial activity against ESBL producing Klebsiella pneumoniae 265 isolate; type: functional
[2] = system: Klebsiella pneumoniae; test: Antimicrobial activity against ESBL producing Klebsiella pneumoniae 268 isolate; type: functional
[3] = system: Klebsiella pneumoniae; test: Antimicrobial activity against ESBL producing Klebsiella pneumoniae 270 isolate; type: functional
[4] = system: Klebsiella pneumoniae; test: Antimicrobial activity against ESBL producing Klebsiella pneumoniae 260 isolate; type: functional
[5] = system: Klebsiella pneumoniae; test: Antimicrobial activity against ESBL producing Klebsiella pneumoniae 264 isolate; type: functional
[6] = system: Escherichia coli; test: Antimicrobial activity against ESBL producing Escherichia coli 311 isolate; type: functional
[7] = system: Klebsiella pneumoniae; test: Antimicrobial activity against ESBL producing Klebsiella pneumoniae 255 isolate; type: functional
[8] = system: Klebsiella pneumoniae; test: Antimicrobial activity against ESBL producing Klebsiella pneumoniae 254 isolate; type: functional
[9] = system: Klebsiella pneumoniae; test: Antimicrobial activity against ESBL producing Klebsiella pneumoniae 259 isolate; type: functional
[10] = system: Klebsiella pneumoniae; test: Antimicrobial activity against ESBL producing Klebsiella pneumoniae 263 isolate; type: functional
[11] = system: Klebsiella pneumoniae; test: Antimicrobial activity against ESBL producing Klebsiella pneumoniae 266 isolate; type: functional
[12] = system: Klebsiella pneumoniae; test: Antimicrobial activity against ESBL producing Klebsiella pneumoniae 257 isolate; type: functional
[13] = system: Klebsiella pneumoniae; test: Antimicrobial activity against ESBL producing Klebsiella pneumoniae 258 isolate; type: functional
[14] = system: Klebsiella pneumoniae; test: Antimicrobial activity against ESBL producing Klebsiella pneumoniae 262 isolate; type: functional
[15] = system: Klebsiella pneumoniae; test: Antimicrobial activity against ESBL producing Klebsiella pneumoniae 261 isolate; type: functional
[16] = system: Escherichia coli; test: Antimicrobial activity against Escherichia coli ATCC 25922 isolate infected thigh infection model ICR mouse; type: functional, Thigh muscle
How it was run: (§1)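 Female ICR mice (~25 g) were made neutropenic with cyclophosphamide ip (150 and 100 mg/kg, days −4 and −1) and renally impaired with uranyl nitrate 5 mg/kg ip (day −3). Each thigh got 0.1 ml of 10^5 CFU/ml (or 10^7 for high inoculum) im 2 h pre-therapy. Human-simulated regimens were given sc, three mice per group, for 24 h. Efficacy was the log10 CFU/thigh change versus 0-h controls.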

[17] = system: Escherichia coli; test: Antimicrobial activity against Escherichia coli 120 isolate infected thigh infection model ICR mouse; type: functional, Thigh muscle; how it was run: as §1
[18] = system: Escherichia coli; test: Antimicrobial activity against ESBL producing Escherichia coli 320 isolate infected thigh infection model ICR mouse; type: functional, Thigh muscle; how it was run: as §1
[19] = system: Escherichia coli; test: Antimicrobial activity against ESBL producing Escherichia coli 321 isolate infected thigh infection model ICR mouse; type: functional, Thigh muscle; how it was run: as §1
[20] = system: Escherichia coli; test: Antimicrobial activity against ESBL producing Escherichia coli 322 isolate infected thigh infection model ICR mouse; type: functional, Thigh muscle; how it was run: as §1
[21] = system: Escherichia coli; test: Antimicrobial activity against ESBL producing Escherichia coli 310 isolate infected thigh infection model ICR mouse; type: functional, Thigh muscle; how it was run: as §1
[22] = system: Escherichia coli; test: Antimicrobial activity against ESBL producing Escherichia coli 312 isolate infected thigh infection model ICR mouse; type: functional, Thigh muscle; how it was run: as §1
[23] = system: Escherichia coli; test: Antimicrobial activity against ESBL producing Escherichia coli 318 isolate infected thigh infection model ICR mouse; type: functional, Thigh muscle; how it was run: as §1
[24] = system: Escherichia coli; test: Antimicrobial activity against ESBL producing Escherichia coli 243 isolate infected thigh infection model ICR mouse; type: functional, Thigh muscle; how it was run: as §1
[25] = system: Escherichia coli; test: Antimicrobial activity against ESBL producing Escherichia coli 285 isolate infected thigh infection model ICR mouse; type: functional, Thigh muscle; how it was run: as §1
[26] = system: Klebsiella pneumoniae; test: Antimicrobial activity against ESBL producing Klebsiella pneumoniae 225 isolate infected thigh infection model ICR mouse; type: functional, Thigh muscle; how it was run: as §1
[27] = system: Klebsiella pneumoniae; test: Antimicrobial activity against ESBL producing Klebsiella pneumoniae 60 isolate infected thigh infection model ICR mouse; type: functional, Thigh muscle; how it was run: as §1
[28] = system: Escherichia coli; test: Antimicrobial activity against ESBL producing Escherichia coli 315 isolate infected thigh infection model ICR mouse; type: functional, Thigh muscle; how it was run: as §1
[29] = system: Escherichia coli; test: Antimicrobial activity against ESBL producing Escherichia coli 130 isolate infected thigh infection model ICR mouse; type: functional, Thigh muscle; how it was run: as §1
[30] = system: Klebsiella pneumoniae; test: Antimicrobial activity against ESBL producing Klebsiella pneumoniae 265 isolate infected thigh infection model ICR mouse; type: functional, Thigh muscle; how it was run: as §1
[31] = system: Escherichia coli; test: Antimicrobial activity against ESBL producing Escherichia coli 133 isolate infected thigh infection model ICR mouse; type: functional, Thigh muscle; how it was run: as §1
[32] = system: Klebsiella pneumoniae; test: Antimicrobial activity against ESBL producing Klebsiella pneumoniae 101 isolate infected thigh infection model ICR mouse; type: functional, Thigh muscle; how it was run: as §1
[33] = system: Klebsiella pneumoniae; test: Antimicrobial activity against ESBL producing Klebsiella pneumoniae 230 isolate infected thigh infection model ICR mouse; type: functional, Thigh muscle; how it was run: as §1
[34] = system: Klebsiella pneumoniae; test: Antimicrobial activity against ESBL producing Klebsiella pneumoniae 268 isolate infected thigh infection model ICR mouse; type: functional, Thigh muscle; how it was run: as §1
[35] = system: Klebsiella pneumoniae; test: Antimicrobial activity against ESBL producing Klebsiella pneumoniae 270 isolate infected thigh infection model ICR mouse; type: functional, Thigh muscle; how it was run: as §1
[36] = system: Klebsiella pneumoniae; test: Antimicrobial activity against ESBL producing Klebsiella pneumoniae 260 isolate infected thigh infection model ICR mouse; type: functional, Thigh muscle; how it was run: as §1
[37] = system: Klebsiella pneumoniae; test: Antimicrobial activity against ESBL producing Klebsiella pneumoniae 264 isolate infected thigh infection model ICR mouse; type: functional, Thigh muscle; how it was run: as §1
[38] = system: Escherichia coli; test: Antimicrobial activity against ESBL producing Escherichia coli 311 isolate infected thigh infection model ICR mouse; type: functional, Thigh muscle; how it was run: as §1
[39] = system: Klebsiella pneumoniae; test: Antimicrobial activity against ESBL producing Klebsiella pneumoniae 255 isolate infected thigh infection model ICR mouse; type: functional, Thigh muscle; how it was run: as §1
[40] = system: Klebsiella pneumoniae; test: Antimicrobial activity against ESBL producing Klebsiella pneumoniae 254 isolate infected thigh infection model ICR mouse; type: functional, Thigh muscle; how it was run: as §1
[41] = system: Klebsiella pneumoniae; test: Antimicrobial activity against ESBL producing Klebsiella pneumoniae 259 isolate infected thigh infection model ICR mouse; type: functional, Thigh muscle; how it was run: as §1
[42] = system: Klebsiella pneumoniae; test: Antimicrobial activity against ESBL producing Klebsiella pneumoniae 263 isolate infected thigh infection model ICR mouse; type: functional, Thigh muscle; how it was run: as §1
[43] = system: Klebsiella pneumoniae; test: Antimicrobial activity against ESBL producing Klebsiella pneumoniae 266 isolate infected thigh infection model ICR mouse; type: functional, Thigh muscle; how it was run: as §1
[44] = system: Klebsiella pneumoniae; test: Antimicrobial activity against ESBL producing Klebsiella pneumoniae 257 isolate infected thigh infection model ICR mouse; type: functional, Thigh muscle; how it was run: as §1
[45] = system: Klebsiella pneumoniae; test: Antimicrobial activity against ESBL producing Klebsiella pneumoniae 258 isolate infected thigh infection model ICR mouse; type: functional, Thigh muscle; how it was run: as §1
[46] = system: Klebsiella pneumoniae; test: Antimicrobial activity against ESBL producing Klebsiella pneumoniae 262 isolate infected thigh infection model ICR mouse; type: functional, Thigh muscle; how it was run: as §1
[47] = system: Klebsiella pneumoniae; test: Antimicrobial activity against ESBL producing Klebsiella pneumoniae 256 isolate infected thigh infection model ICR mouse; type: functional, Thigh muscle; how it was run: as §1
[48] = system: Klebsiella pneumoniae; test: Antimicrobial activity against ESBL producing Klebsiella pneumoniae 261 isolate infected thigh infection model ICR mouse; type: functional, Thigh muscle; how it was run: as §1
[49] = system: Klebsiella pneumoniae; test: Bacteriostasis activity against ESBL producing Klebsiella pneumoniae 262 isolate at 8 ug/ml; type: functional
[50] = system: Klebsiella pneumoniae; test: Antimicrobial activity against ESBL producing Klebsiella pneumoniae 230 isolate; type: functional
[51] = system: Escherichia coli; test: Antimicrobial activity against ESBL producing Escherichia coli 130 isolate; type: functional
[52] = system: Escherichia coli; test: Antimicrobial activity against Escherichia coli ATCC 25922 isolate; type: functional
[53] = system: Escherichia coli; test: Antimicrobial activity against Escherichia coli 120 isolate; type: functional
[54] = system: Escherichia coli; test: Antimicrobial activity against ESBL producing Escherichia coli 320 isolate; type: functional
[55] = system: Escherichia coli; test: Antimicrobial activity against ESBL producing Escherichia coli 321 isolate; type: functional
[56] = system: Escherichia coli; test: Antimicrobial activity against ESBL producing Escherichia coli 322 isolate; type: functional
[57] = system: Escherichia coli; test: Antimicrobial activity against ESBL producing Escherichia coli 310 isolate; type: functional
[58] = system: Escherichia coli; test: Antimicrobial activity against ESBL producing Escherichia coli 312 isolate; type: functional
[59] = system: Escherichia coli; test: Antimicrobial activity against ESBL producing Escherichia coli 118 isolate; type: functional
[60] = system: Escherichia coli; test: Antimicrobial activity against ESBL producing Escherichia coli 243 isolate; type: functional
[61] = system: Escherichia coli; test: Antimicrobial activity against ESBL producing Escherichia coli 285 isolate; type: functional
[62] = system: Klebsiella pneumoniae; test: Antimicrobial activity against ESBL producing Klebsiella pneumoniae 225 isolate; type: functional
[63] = system: Klebsiella pneumoniae; test: Antimicrobial activity against ESBL producing Klebsiella pneumoniae 60 isolate; type: functional
[64] = system: Escherichia coli; test: Antimicrobial activity against ESBL producing Escherichia coli 315 isolate; type: functional
[65] = system: Escherichia coli; test: Antimicrobial activity against ESBL producing Escherichia coli 133 isolate; type: functional
[66] = system: Klebsiella pneumoniae; test: Antimicrobial activity against ESBL producing Klebsiella pneumoniae 101 isolate; type: functional

C[C@@H](O)[C@H]1C(=O)N2C(C(=O)O)=C(S[C@@H]3CN[C@H](C(=O)N(C)C)C3)[C@H](C)[C@H]12 [MEROPENEM]
MIC [1]: 0.125 µg/mL (≈ 0.326 µM)
MIC [2]: 0.125 µg/mL (≈ 0.326 µM)
MIC [3]: 0.25 µg/mL (≈ 0.652 µM)
MIC [4]: 0.5 µg/mL (≈ 1.3 µM)
MIC [5]: 0.5 µg/mL (≈ 1.3 µM)
MIC [6]: 0.75 µg/mL (≈ 1.96 µM)
MIC [7]: 1 µg/mL (≈ 2.61 µM)
MIC [8]: 2 µg/mL (≈ 5.22 µM)
MIC [9]: 2 µg/mL (≈ 5.22 µM)
MIC [10]: 2 µg/mL (≈ 5.22 µM)
MIC [11]: 2 µg/mL (≈ 5.22 µM)
MIC [12]: 4 µg/mL (≈ 10.4 µM)
MIC [13]: 4 µg/mL (≈ 10.4 µM)
MIC [14]: 8 µg/mL (≈ 20.9 µM)
MIC [15]: 32 µg/mL (≈ 83.4 µM)
fT>MIC [16]: 93%
fT>MIC [17]: 93%
fT>MIC [18]: 93%
fT>MIC [19]: 93%
fT>MIC [20]: 93%
fT>MIC [21]: 90%
fT>MIC [22]: 90%
fT>MIC [23]: 90%
fT>MIC [24]: 90%
fT>MIC [25]: 90%
fT>MIC [26]: 90%
fT>MIC [27]: 88%
fT>MIC [28]: 85%
fT>MIC [29]: 85%
fT>MIC [30]: 85%
fT>MIC [31]: 85%
fT>MIC [32]: 85%
fT>MIC [33]: 85%
fT>MIC [34]: 85%
fT>MIC [35]: 80%
fT>MIC [36]: 75%
fT>MIC [37]: 75%
fT>MIC [38]: 70%
fT>MIC [39]: 65%
fT>MIC [40]: 58%
fT>MIC [41]: 58%
fT>MIC [42]: 58%
fT>MIC [43]: 58%
fT>MIC [44]: 45%
fT>MIC [45]: 45%
fT>MIC [46]: 30%
fT>MIC [47]: 18%
fT>MIC [48]: 5%
MIC [49]: 8 µg/mL (≈ 20.9 µM)
MIC [50]: 0.094 µg/mL (≈ 0.245 µM)
MIC [51]: 0.125 µg/mL (≈ 0.326 µM)
MIC [52]: 0.03 µg/mL (≈ 0.0782 µM)
MIC [53]: 0.03 µg/mL (≈ 0.0782 µM)
MIC [54]: 0.03 µg/mL (≈ 0.0782 µM)
MIC [55]: 0.032 µg/mL (≈ 0.0834 µM)
MIC [56]: 0.032 µg/mL (≈ 0.0834 µM)
MIC [57]: 0.047 µg/mL (≈ 0.123 µM)
MIC [58]: 0.047 µg/mL (≈ 0.123 µM)
MIC [59]: 0.047 µg/mL (≈ 0.123 µM)
MIC [60]: 0.047 µg/mL (≈ 0.123 µM)
MIC [61]: 0.047 µg/mL (≈ 0.123 µM)
MIC [62]: 0.047 µg/mL (≈ 0.123 µM)
MIC [63]: 0.064 µg/mL (≈ 0.167 µM)
MIC [64]: 0.094 µg/mL (≈ 0.245 µM)
MIC [65]: 0.094 µg/mL (≈ 0.245 µM)
MIC [66]: 0.094 µg/mL (≈ 0.245 µM)
